# Active and inactive are the calls of the source. The calls are words filed in the database; no cut-off is given here.
# Legend:
# Rattus norvegicus [1] = assay: Effect on LPS-induced Sprague-Dawley rat disseminated intravascular coagulation model assessed as amelioration of increased fibrin degradation product levels at 10 mg/day or 25 mg/day, po after 2 hrs of fasting for 2 consecutive days; assay type: functional, organism-based
# Outline: (§1)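 Male Sprague–Dawley rats (230–270 g) dosed orally in distilled water once daily for 2 days. Ketamine anaesthesia 1 h after the second dose, then LPS 20 mg/kg in saline infused into the tail vein for 3 h. Citrated plasma was used for PT, aPTT and fibrinogen, serum for FDP (semi-quantitative kit, dilution method), and serum by analyzer for AST and BUN. Mean ± SEM, ANOVA with Tukey HSD, n = 6–13 per group.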
# Rattus norvegicus [2] = assay: Effect on LPS-induced Sprague-Dawley rat disseminated intravascular coagulation model assessed as prolongation of activated partial […] time at 10 mg/day or 25 mg/day, po after 2 hrs of fasting for 2 consecutive days; assay type: functional, organism-based; outline: as §1
# Platelet [3] = assay: Inhibition of NaAA-induced platelet aggregation in rat blood; assay type: functional, cell-based
# Rattus norvegicus [4] = assay: Effect on Sprague-Dawley rat disseminated intravascular coagulation model assessed as suppression of LPS-induced aspartate aminotransferase levels at 10 mg/day or 25 mg/day, po after 2 hrs of fasting for 2 consecutive days; assay type: functional, organism-based; outline: as §1
# Platelet [5] = assay: Inhibition of epinephrine-induced platelet aggregation in rat blood; assay type: functional, cell-based
# Rattus norvegicus [6] = assay: Effect on Sprague-Dawley rat disseminated intravascular coagulation model assessed as prevention of LPS-induced decrease in fibrinogen level at 10 mg/day or 25 mg/day, po after 2 hrs of fasting for 2 consecutive days; assay type: functional, organism-based; outline: as §1
# Rattus norvegicus [7] = assay: Effect on LPS-induced Sprague-Dawley rat disseminated intravascular coagulation model assessed as prolongation of prothrombin time at 10 mg/day or 25 mg/day, po after 2 hrs of fasting for 2 consecutive days; assay type: functional, organism-based; outline: as §1
# Rattus norvegicus [8] = assay: Effect on LPS-induced Sprague-Dawley rat disseminated intravascular coagulation model assessed as amelioration of increased urea nitrogen levels at 10 mg/day or 25 mg/day, po after 2 hrs of fasting for 2 consecutive days; assay type: functional, organism-based; outline: as §1
# Platelet [9] = assay: Inhibition of U46619-induced platelet aggregation in rat blood; assay type: functional, cell-based
# Platelet [10] = assay: Inhibition of ADP-induced platelet aggregation in rat blood; assay type: functional, cell-based
# Outline: (§2)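 Rat heart blood in 2.2% citrate, spun at 200g for 10 min to give PRP, adjusted to 400–450 × 10⁶ platelets/ml with saline. PRP pre-incubated 3 min, then sample or vehicle added, with ADP (2–5 × 10⁻⁶ M) or collagen (2–5 × 10⁻⁶ g/ml) added 1 min later. Aggregation read on an aggregometer and the 50% inhibitory concentration determined.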
# Platelet [11] = assay: Inhibition of collagen-induced platelet aggregation in rat blood; assay type: functional, cell-based; outline: as §2
Compound,Activity (Rattus norvegicus [1]),Activity (Rattus norvegicus [2]),IC50 (Platelet [3]),Activity (Rattus norvegicus [4]),IC50 (Platelet [5]),Activity (Rattus norvegicus [6]),Activity (Rattus norvegicus [7]),Activity (Rattus norvegicus [8]),IC50 (Platelet [9]),IC50 (Platelet [10]),IC50 (Platelet [11])
Oc1cc2c(cc1O)[C@H](Cc1ccc3ccccc3c1)NCC2,Active,Active,6.2 µM,Active,0.9 µM,Active,Active,Active,61 µM,,
Oc1cc2c(cc1O)[C@@H](Cc1cccc3ccccc13)NCC2,Active,Active,11 µM,,2.4 µM,,Active,Active,20 µM,,
Oc1cc2c(cc1O)[C@H](Cc1cccc3ccccc13)NCC2,Active,Active,5.6 µM,,0.38 µM,,Active,Active,16 µM,270 µM,69 µM
Oc1cc2c(cc1O)[C@@H](Cc1ccc3ccccc3c1)NCC2,Active,Active,7.9 µM,Active,15 µM,,Active,Active,49 µM,,
CC(=O)Oc1ccccc1C(=O)O [ASPIRIN],,,66 µM,,53 µM,,,,340 µM,> 1000 µM,420 µM
Oc1ccc(C[C@@H]2NCCc3cc(O)c(O)cc32)cc1 [(-)-HIGENAMINE],Active,Active,9.1 µM,Active,1.6 µM,Active,Active,Active,25 µM,,
Oc1ccc(C[C@H]2NCCc3cc(O)c(O)cc32)cc1 [(+)-HIGENAMINE],Active,Active,11 µM,Active,14 µM,,Active,Active,15 µM,> 1000 µM,

# — ChEMBL document CHEMBL1154998, “Enantioselective synthesis of (R)-(+)- and (S)-(-)-higenamine and their analogues with effects on platelet aggregation and experimental animal model of disseminated intravascular coagulation” (Bioorg Med Chem Lett, 2008)
